Compound activity from PubChem.
Compounds with a hit are over-represented: about 1.9% of the library has one in this group of screens.
UHRF1 MBD2 ctr: UHRF1 methyl-DNA binding inhibition; UHRF1 binding to methylated oligo, TR-FRET; inhibition, % at 4.4 µM; actives 0.75% (n = 370,000); in the data active = inhibition above about 21%;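 also: UHRF1 SRA domain binding a hemimethylated CpG hairpin DNA probe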
MBD2 DNA inh: inhibitors of human MBD2 binding to methylated oligonucleotide; Q9UBB5; TR-FRET; inhibition, % at 4.4 µM; actives 0.31% (n = 370,000); in the data active = inhibition above about 13%
LEDGF integ inh: blocks HIV-1 LEDGF/p75-dependent DNA integration | TR-FRET IN-LEDGF/p75 DNA integration, Eu/Cy5 | inhibition, % at 3.7 µM | actives 0.64% (n = 370,000) | AID 743269;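 active = inhibition above the screen-wide mean plus 3 SD, cut at about 13% in these data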;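 also: signal is the Cy5 over europium emission ratio at 671 and 618 nm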
TDP2 inh: blocks human TDP2 phosphodiesterase activity. recombinant TDP2, T5PNP hydrolysis, p-nitrophenol absorbance 415 nm. inhibition, % at 12.8 µM. actives 0.34% (n = 370,000). AID 720702;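 active = inhibition above the mean of all tested compounds plus 3 SD, set per campaign, cut at about 25% in these data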
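System – recombinant human TDP2 · Amount – 120 nM TDP2 per well · Buffer or medium – Mg2+-containing Tris-HCl buffer, pH 7.5 · Reagent – T5PNP substrate, 5 mM · Dosing – 12.8 µM single point, 1% DMSO · Incubation – 2 h at 37 °C · Measured by – epi absorbance · Read-out basis – percent inhibition · Benchmarks – high control without enzyme, low control DMSO plus TDP2 · Repeats – singlicate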
Rin1 Abl inh: blocks binding of human Rin1 to Abl; P00519+Q13671; TR-FRET Rin1/Abl binding, biochemical; inhibition, % at 7.35 µM; actives 0.4% (n = 360,000); in the data active = inhibition above about 5%, passing the limit was not always enough
Of the large screens only hits and unclear results are named; the others gave an inactive call.

O=[N+]([O-])c1ccc(-c2cnc(SC(c3ccccc3)c3ccccc3)[nH]2)cc1	UHRF1 MBD2 ctr 45.0
O=C(Cn1cnc2sc3c(c2c1=O)CCCC3)NCC(=O)Nc1c(F)cccc1F	UHRF1 MBD2 ctr 22.2
OCCN1CCN(Cc2cc(Cl)c3cccnc3c2O)CC1	none
Cc1ccc2ccccc2[n+]1CCCS(=O)(=O)[O-]	UHRF1 MBD2 ctr 36
O=C1NC(=O)/C(=C\c2ccc(Br)o2)S1	UHRF1 MBD2 ctr 45.1
COc1ccccc1CCNC(=O)CSc1nc2c([nH]1)c(=O)n(C)c(=O)n2C	none (no result: Rin1 Abl inh)
CCCCN(CCCC)C(=O)/C=C/c1cccc([N+](=O)[O-])c1	UHRF1 MBD2 ctr 21
CC(NC(=O)COc1ccccc1-c1ccccc1)c1ccccc1 (configuration not stated)	none
Cc1cc(/C=N/N2CCN(C)CC2)c(C)n1-c1ccc(Cl)cc1	UHRF1 MBD2 ctr 30
O=C(Nc1ccn(C2CC(OC(=O)c3ccccc3)C(CO)O2)c(=O)n1)c1ccccc1 (configuration not stated)	Rin1 Abl inh 9.1
CN(CC(=O)Nc1cccc(Cl)c1)C1=NS(=O)(=O)c2ccccc21	none
Oc1c(C=Nc2cccc3cccnc23)sc2ccccc12	none (no result: Rin1 Abl inh)
Brc1ccc(-c2csc(N3CCC(c4nn[nH]n4)CC3)n2)cc1	none (no result: Rin1 Abl inh)
Cc1cccc(N=Cc2cc3c(cc2[N+](=O)[O-])OCO3)c1	LEDGF integ inh 14.3
O=c1[nH]c2ccccc2c(O)c1O	Rin1 Abl inh 20
COC(=O)c1ccc(C=NNC(=O)c2cc(-c3ccc(C)c(C)c3)n[nH]2)cc1	none (no result: Rin1 Abl inh)
CCOc1ccccc1NC(=O)COC(=O)COc1c(Cl)cc(Cl)c2ccc(C)nc12	UHRF1 MBD2 ctr 37
Cc1ccc(Nc2nc(C)c3c(n2)CC(C)CC3=O)c(C)c1 (configuration not stated)	UHRF1 MBD2 ctr 28
COC(=O)[C@@]12CCCCC3=C1N(CCC3)C(=O)[C@H]2CC(=O)NCC12CC3CC(CC(C3)C1)C2	none (no result: Rin1 Abl inh)
COc1cccc(CC2(CO)CCCN(Cc3ccc(CN4CCCCC4)s3)C2)c1 (configuration not stated)	UHRF1 MBD2 ctr 27
CSCc1cc(C(=O)NC2CC2)c(N)s1	none (no result: Rin1 Abl inh)
COc1ccc(NCC(=O)N2CCCC2)cc1Cl	LEDGF integ inh 53
S=C(Nc1ccc(I)cc1)OC1CCC12CCC(c1ccccc1)CC2 (configuration not stated)	none (no result: Rin1 Abl inh)
C#CCOCCOCCOCCNc1nc(N2CCN(C(=O)CCCCCCCCCCNC(=O)[C@H](CCCCN)n3cc(CCO)nn3)CC2)nc(N2CCN(C(=O)CCCCCCCCCCNC(=O)[C@H](CCCN=C(N)N)n3cc(C[C@@H](C)CC)nn3)CC2)n1	Rin1 Abl inh 22 (no result: UHRF1 MBD2 ctr, MBD2 DNA inh, LEDGF integ inh, TDP2 inh)
Cc1ccc([N+](=O)[O-])cc1NC(=O)/C=C/C(=O)O	UHRF1 MBD2 ctr 40
CCN(C(=O)COC(=O)c1ccccc1NCCO)c1cccc2ccccc12	UHRF1 MBD2 ctr 91.0
COc1ccc(-n2c(SCC(=O)Nc3ccc(Oc4ccccc4)cc3)nnc2-c2ccc(C)cc2)cc1	none (no result: Rin1 Abl inh)
COC(=O)CN1CCN(C(=O)c2csc3ccccc23)CC1	none (no result: Rin1 Abl inh)
Cc1sc2nc(SCC(=O)OC(C)C)n(C)c(=O)c2c1C	none
O=C1CCC[C@H]2[C@@H](Cc3ccccc3)[C@@H](O)CC[C@]23CCCN13	none (no result: Rin1 Abl inh)
C[C@H](CS)C(=O)N1CCC[C@H]1C(=O)O	LEDGF integ inh 84
CCCCN=C(N)NC(=O)c1ccccc1	none (no result: Rin1 Abl inh)
O=C(c1ccccc1)c1ccc(OCC(O)CN2CCCCC2)cc1 (configuration not stated)	none
COC(=O)c1ccc(CN(c2ccccc2Cl)S(C)(=O)=O)cc1	UHRF1 MBD2 ctr 30
COc1cc(O)c(CCC(=O)c2ccc(OC)c(OC)c2)c(OC)c1	UHRF1 MBD2 ctr 63
N#C/C(=C\c1c(N2CCOCC2)nc2ccccn2c1=O)C(=O)NC1CCS(=O)(=O)C1 (configuration not stated)	none
C=CCOc1ccc(C(=O)N(Cc2ccc(N(C)C)cc2)C2CCS(=O)(=O)C2)cc1 (configuration not stated)	UHRF1 MBD2 ctr 63
Cc1nn(C)c(C)c1/C=C/C(=O)O	UHRF1 MBD2 ctr 39
CCOc1ccccc1OCCn1ncc2ccc(OC)c(OC)c2c1=O	none
CC(CCN1CCC(C(O)(c2ccccc2)c2ccccc2)CC1)Oc1cccc(Br)c1 (configuration not stated)	none (no result: Rin1 Abl inh)
OC(COC(c1ccccc1)c1ccccc1)CN1CCCCC1 (configuration not stated)	none
CC(C)Cc1nnc(NC(=O)CCc2c[nH]c3ccccc23)s1	UHRF1 MBD2 ctr 25
Nc1nc(O)c(N=Nc2ccc(S(N)(=O)=O)cc2)c(=O)[nH]1	none (no result: Rin1 Abl inh)
O=C1NC(=O)C2C3C=CC(C12)C1C(=O)NC(=O)C31 (configuration not stated)	none (no result: Rin1 Abl inh)
CCOC(=O)N1CCN(C(=O)/C=C/c2ccc(OC)c(OC)c2)CC1	none
CCS(=O)(=O)c1ccc2oc(SCC(=O)NCCc3ccc(OC)cc3)nc2c1	UHRF1 MBD2 ctr 29
CCCCc1c(Cc2cccc(F)c2)ncn1CCc1ccccc1OC	UHRF1 MBD2 ctr 21 (no result: Rin1 Abl inh)
CCCc1cc(=O)[nH]c(SCC(=O)NC2(C#N)CCCCC2)n1	UHRF1 MBD2 ctr 26.8
CCCNC(=O)Cn1nc(C)n2c(cc3cc(F)ccc32)c1=O	none
N#CCC(=O)Nc1ccc(C(=O)Nc2cccc(S(=O)(=O)N3CCCC3)c2)cc1	UHRF1 MBD2 ctr 69
CC(C)(C)OC(=O)N1CCC[C@@H]1C(=O)N1CCC[C@@H]1C(=O)NCc1ccccc1	MBD2 DNA inh 14.8 (no result: Rin1 Abl inh)
C=CCn1c(Cc2cccs2)nnc1SCC(=O)Nc1cccc2ccccc12	none (no result: Rin1 Abl inh)
Cc1nc2cc(C(=O)N3c4ccccc4CC3C)ccc2s1 (configuration not stated)	UHRF1 MBD2 ctr 22
COC(=O)C1CN(Cc2ccccc2)CCS(=O)(=O)N1Cc1cn(Cc2ccc(F)cc2)nn1 (configuration not stated)	none (no result: Rin1 Abl inh)
Cc1ccc(-n2c(SCC(=O)Nc3ccc4c(c3)OCCO4)nnc2-c2ccccn2)cc1	none (no result: Rin1 Abl inh)
C#CCOCCOCCOCCNc1nc(N2CCN(C(=O)CCCCCCCCCCNC(=O)[C@@H](CCSC)n3cc(CCO)nn3)CC2)nc(N2CCN(C(=O)CCCCCCCCCCNC(=O)[C@H]([C@@H](C)CC)n3cc(CCCCN=C(N)N)nn3)CC2)n1	Rin1 Abl inh 24 (no result: UHRF1 MBD2 ctr, MBD2 DNA inh, LEDGF integ inh, TDP2 inh)
O=C(/C=C(\Nc1cc(Cl)c(Cl)c(Cl)c1)c1ccccc1)c1ccccc1	none (no result: Rin1 Abl inh)
CCC(=O)Nc1nnc(-c2ccncc2)s1	none
